This is one part of a sample in which hits are shown more often than they occur.
KDM4C inh: inhibitors of human demethylase GASC-1 KDM4C; inhibition, % at 12.5 µM; Q9H3R0; GST-KDM4C 2-372, H3K9me3 peptide, LANCE TR-FRET; 0.15% of 96,000 active;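 active = mean replicate inhibition above about 25%, with at least 55% of replicates also reaching it, limit read from the data, passing the limit was not always enough; inconclusive = only one of those two conditions met; inactive = neither condition met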
Target sequence (Q9H3R0 2-372 limits assumed): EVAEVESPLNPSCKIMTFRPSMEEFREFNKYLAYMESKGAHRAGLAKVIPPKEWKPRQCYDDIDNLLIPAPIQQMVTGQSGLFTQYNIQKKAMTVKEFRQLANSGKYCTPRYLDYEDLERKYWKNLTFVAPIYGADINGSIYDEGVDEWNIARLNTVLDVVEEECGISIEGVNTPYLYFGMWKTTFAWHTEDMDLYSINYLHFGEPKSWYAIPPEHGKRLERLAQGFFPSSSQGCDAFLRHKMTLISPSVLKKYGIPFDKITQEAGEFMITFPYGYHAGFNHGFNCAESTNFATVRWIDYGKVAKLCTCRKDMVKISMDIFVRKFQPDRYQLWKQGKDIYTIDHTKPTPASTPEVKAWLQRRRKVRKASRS
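Material: GST-tagged GASC-1 (JMJD2C) catalytic fragment, aa 2-372 / Quantity: enzyme final amount 10 nM / Medium: HEPES buffer, pH 7.5, plus ascorbate / Doses: one test concentration per compound / Incubation: 30 min reaction, 60 min detection, RT / Measured by: LANCE TR-FRET / Read-out: inhibition from TR-FRET ratio decrease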
IDH1 R132H inh: IDH1 R132H (human) inhibition. O75874. IDH1 R132H reductase, diaphorase/resazurin fluorescence, 60 min. inhibition, % at 10 µM. 0.18% of 70,000 active. AID 624101; in the data active = inhibition above about 34%; inconclusive = no clear call, values can overlap the other calls; inactive = below about 11%
T cruzi growth-1: T. cruzi proliferation inhibition. T. cruzi beta-gal in NIH3T3, GalScreen luminescence, 90 h. inhibition, % at 8.34 µM. 5.9% of 77,000 active;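 active = mean inhibition above about 93%, with at least 55% of replicates each passing it, limit read from the data, passing the limit was not always enough; inconclusive = only one of those two conditions holds; inactive = neither condition holds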
T cruzi growth-2: Trypanosoma cruzi proliferation inhibition | inhibition, % at 8.35 µM | shares compounds with T cruzi growth-1 | T. cruzi beta-gal in NIH3T3, GalScreen luminescence, 90 h | 72% of 5,600 active | AID 651739;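 active = mean replicate inhibition above about 95% and at least 55% of replicates individually reaching it, limit read from the data; inconclusive = only one of the two criteria is met; inactive = neither criterion is met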
T cruzi growth-3: Trypanosoma cruzi proliferation inhibition; shares compounds with T cruzi growth-1; T. cruzi beta-gal in NIH3T3, GalScreen luminescence, 90 h; inhibition, % at 2.09 µM; 21% of 5,600 active; AID 651740;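 active = mean inhibition above about 95%, with at least 55% of replicates also reaching it, limit read from the data; inconclusive = meets just one of the two conditions; inactive = meets neither condition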
3T3 cytotox: cytotoxicity in mouse NIH/3T3 fibroblasts; shares compounds with T cruzi growth-1; NIH/3T3 viability, CellTiter-Glo ATP luminescence, 90 h; cytotoxicity (signal decrease), % at 8.35 µM; 14% of 5,600 active; AID 651742;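 active = mean signal decrease across replicates above about 35% based on untreated-well scatter, with enough replicates individually passing, limit read from the data; inconclusive = no rule stated though some were filed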
NIH3T3 tox 2: cytotoxicity in mouse NIH/3T3 fibroblasts | shares compounds with T cruzi growth-1 | NIH/3T3 viability, CellTiter-Glo ATP luminescence, 90 h | inhibition, % at 24.9 µM | 56% of 5,600 active | AID 651744;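 active = mean loss of cell viability signal at or above a set limit, and enough replicates individually reaching it; inconclusive = meets only the mean limit or only the replicate share; inactive = meets neither condition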
Each line names hits and unclear results; the compound was inactive in the other large screens (follow-up assays come after a bar, where shown).

Cc1ccc(C(C)C)c(OC(=O)CS(=O)c2ccc(C(F)(F)F)cc2[N+](=O)[O-])c1 (configuration not stated)	none (no result: KDM4C inh, T cruzi growth-1)
O=S(=O)(c1cccs1)N1CCCCN2[C@H](CO)[C@H](c3ccc(-c4ccccc4)cc3)[C@H]2C1	none (no result: IDH1 R132H inh)
CC1(C)CC(=O)C2=C(C1)c1c(ccc3ncccc13)NC2C1CC=CCC1 (configuration not stated)	none (no result: KDM4C inh, T cruzi growth-1)
COC(=O)c1ccccc1NC(=O)c1ccc(Cl)c(S(=O)(=O)Nc2ccccc2C)c1	none (no result: KDM4C inh, T cruzi growth-1)
C[C@@H]1CN([C@H](C)CO)C(=O)Cc2cc(NC(=O)Nc3cccc4ccccc34)ccc2O[C@H]1CN(C)Cc1ccc(Oc2ccccc2)cc1	T cruzi growth-1 96 | T cruzi growth-2 107 | T cruzi growth-3 inactive | 3T3 cytotox inactive | NIH3T3 tox 2 inactive
C[C@H](CO)N1C[C@H](C)[C@@H](CN(C)Cc2ccc(Oc3ccccc3)cc2)Oc2ccc(NC(=O)Nc3cccc4ccccc34)cc2CC1=O	none
O=C(c1cccc(F)c1)N1CC[C@@H]2[C@@H](CO)Nc3ccc(-c4ccccc4F)cc3[C@@H]21	none (no result: IDH1 R132H inh)
C[C@@H]1CN([C@H](C)CO)C(=O)c2cccc(NC(=O)c3nc4ccccc4s3)c2O[C@H]1CN(C)Cc1ccc(C(F)(F)F)cc1	none (no result: IDH1 R132H inh)
Cc1c(Br)c([N+](=O)[O-])nn1CC(=O)Nc1cccnc1	none (no result: KDM4C inh, T cruzi growth-1)
COc1ccc(N2C(=O)CC(SCC(=O)Nc3cccc(Br)c3)C2=O)cc1 (configuration not stated)	none (no result: KDM4C inh, T cruzi growth-1)
CCn1c(SCC(=O)Nc2cccc(C)c2C)nnc1-c1ccc(Cl)c(Cl)c1	none (no result: KDM4C inh, T cruzi growth-1)
O=S(=O)(NC1CCCCC1Sc1nnc(Nc2ccccc2)s1)c1ccccc1 (configuration not stated)	none (no result: KDM4C inh, T cruzi growth-1)
CCCC#Cc1ccc2c(c1)O[C@@H](CN(C)S(C)(=O)=O)[C@@H](C)CN([C@@H](C)CO)S2(=O)=O	T cruzi growth-1 101 | T cruzi growth-2 inconclusive | T cruzi growth-3 inconclusive | 3T3 cytotox inactive | NIH3T3 tox 2 58
CC(C)C#Cc1ccc([C@@H]2[C@@H](CO)N3CCCCN(C(=O)Nc4ccccc4)C[C@H]23)cc1	T cruzi growth-1 99 (no result: IDH1 R132H inh) | T cruzi growth-2 100 | T cruzi growth-3 inactive | 3T3 cytotox 39 | NIH3T3 tox 2 105
C[C@@H]1CN([C@H](C)CO)C(=O)c2cccc(NC(=O)Nc3cccc4ccccc34)c2O[C@H]1CN(C)C(=O)Nc1ccc(F)cc1	T cruzi growth-1 99 | T cruzi growth-2 103 | T cruzi growth-3 inactive | 3T3 cytotox inactive | NIH3T3 tox 2 inactive
COCC#Cc1ccc([C@H]2[C@@H](CO)N3CCCCN(S(=O)(=O)c4ccccc4C)C[C@H]23)cc1	T cruzi growth-1 98 (no result: IDH1 R132H inh) | T cruzi growth-2 98 | T cruzi growth-3 inactive | 3T3 cytotox inactive | NIH3T3 tox 2 107
C[C@H](CO)N1C[C@H](C)[C@@H](CN(C)Cc2ccccc2)Oc2cc(C3=CCCCC3)ccc2S1(=O)=O	T cruzi growth-1 116 | T cruzi growth-2 100 | T cruzi growth-3 101 | 3T3 cytotox 45 | NIH3T3 tox 2 105
C[C@H]1CN([C@@H](C)CO)S(=O)(=O)c2ccc(C3=CCCCC3)cc2O[C@@H]1CN(C)Cc1cncnc1	T cruzi growth-1 102 | T cruzi growth-2 102 | T cruzi growth-3 inactive | 3T3 cytotox 55 | NIH3T3 tox 2 69
O=S(=O)(c1cccs1)N1CCCCN2[C@H](C1)[C@H](c1ccc(-c3ccccc3)cc1)[C@@H]2CO	T cruzi growth-1 101 (no result: IDH1 R132H inh) | T cruzi growth-2 108 | T cruzi growth-3 inactive | 3T3 cytotox inactive | NIH3T3 tox 2 inconclusive
O=C(c1ccccc1F)N1CC[C@@H]2[C@H]1c1cc(-c3ccc(F)cc3)ccc1N[C@@H]2CO	none (no result: IDH1 R132H inh)
O=c1c2ccccc2nc(-c2cccs2)n1NCc1ccccc1F	none (no result: KDM4C inh, T cruzi growth-1)
COc1cccc(NC(=O)CCc2nc(-c3ccc(C)cc3)no2)c1	none (no result: KDM4C inh, T cruzi growth-1)
C[C@H]1CN([C@@H](C)CO)C(=O)c2cc(/C=C/c3ccccc3)cnc2O[C@H]1CN(C)Cc1ccncc1	none
C[C@@H]1CCCCO[C@H](CN(C)C(=O)Nc2ccc(F)cc2)[C@H](C)CN([C@@H](C)CO)C(=O)c2cc(NC(=O)Nc3ccccc3)ccc2O1	none (no result: IDH1 R132H inh)
CCOc1ccc(C(Nc2cccc(C)n2)c2ccc3ccc(C)nc3c2O)cc1 (configuration not stated)	none (no result: KDM4C inh, T cruzi growth-1)
Cc1cccc(S(=O)(=O)N2CCCCN3[C@H](CO)[C@H](c4ccc(C#CC(C)C)cc4)[C@@H]3C2)c1	T cruzi growth-1 97.3 (no result: IDH1 R132H inh) | T cruzi growth-2 97.5 | T cruzi growth-3 99.8 | 3T3 cytotox 36.7 | NIH3T3 tox 2 105.5
CCN1CCCC1CNC(=O)C(NC(=O)c1ccc(C23CC4CC(CC(C4)C2)C3)cc1)C(C)C (configuration not stated)	none (no result: KDM4C inh, T cruzi growth-1)
COc1ccccc1S(=O)(=O)N1CC[C@@H]2[C@@H](CO)N(C)c3ccc(-c4ccc(C#N)cc4)cc3[C@@H]21	none (no result: IDH1 R132H inh)
